# Measurements gathered from unrelated publications.
# Protocols differ between the studies behind these lines.
# Target: MAP kinase-activated protein kinase 2 (MAPKAPK2, Homo sapiens, UniProt P49137)
SMILES,effect on,technique,tested at,remaining binding [%]
O=C(c1ccc(Nc2ncc(Cl)c(-c3ccc(Cl)s3)n2)cc1)N1CCC(N2CCCC2)CC1,binding,competition with immobilised ligand,1 µM,100
COc1cnc(Nc2cccc(S(N)(=O)=O)c2)nc1N1CCN(c2ccccc2)C(=O)C1,binding,competition with immobilised ligand,1 µM,100
FC(F)(F)Oc1cccc(-c2cnc3ccc(-c4ccncc4)nn23)c1,cell-free assay,competition with immobilised ligand,5 µM,100
c1cnn2ncc(-c3ccnc(N4CCC45COC5)n3)c2c1,binding,,1 µM,100
NS(=O)(=O)c1cc(NC(=O)Cc2ccccc2)ccc1Oc1cccc(Cl)c1,cell-free assay,competition with immobilised ligand,1 µM,100
O=C(Nc1c[nH]nc1C(=O)NC1CCNCC1)c1cc(F)cc(F)c1,binding,competition with immobilised ligand,1 µM,100
C[C@@H]1CN(c2ccc3ncc(-c4ccc5[nH]nc(C6CC6)c5c4)n3n2)C[C@H](C)O1,binding,competition with immobilised ligand,0.5 µM,89
O=C(NCCCN1CCOCC1)c1ccc(Nc2ncc(Cl)c(-c3ccc(Cl)s3)n2)cc1,binding,competition with immobilised ligand,1 µM,100
O=C(O)c1cc(-c2ccc(C3CCNCC3)cc2)c2ccc(-c3ccc(C(F)(F)F)cc3)cc2c1,cell-free assay,competition with immobilised ligand,1 µM,51
N[C@H]1CCN(c2nccc(-c3cnn4ncccc34)n2)C1,binding,,1 µM,39
CNC(=O)Nc1ccc2c(c1)[C@@]1(CC2)OC(=O)N(CC(=O)N(Cc2ccc(F)cc2)[C@@H](C)C(F)(F)F)C1=O,cell-free assay,competition with immobilised ligand,1 µM,100
CN(C)c1nccc(-c2cnc3ncccn23)n1,binding,,1 µM,84
CN([C@@H]1CCc2c(CC(=O)O)c3ccccc3n2C1)S(=O)(=O)c1ccc(F)cc1,cell-free assay,competition with immobilised ligand,1 µM,100
CN(c1nccc(-c2cnn3ncccc23)n1)C1CC1,binding,,1 µM,83
COc1cc(-c2cn(C3CCc4ccccc4N(CC(F)(F)F)C3=O)nn2)ccc1-n1ccc(C)n1 (stereo not shown),cell-free assay,competition with immobilised ligand,1 µM,90
C=CC(=O)N1CCC(C(=O)NCC(=O)N2CCN(c3nc(-c4cnc(N)nc4C(F)F)nc(N4CCOCC4)n3)CC2)CC1,binding,competition with immobilised ligand,1 µM,100
